NR1D1 modulator: modulators of human Rev-erb alpha DNA binding. AID 1259318. activity, % at 10 µM. Rev-erbα–FITC-DNA binding, fluorescence polarization, 90 min. P20393. 370,000 tested, 0.79% active;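 active means activity above about 14%, limit read from the data; passing the limit was not always enough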
MsrA inh: inhibits bovine methionine sulfoxide reductase A. 360,000 tested, 0.75% active. inhibition, % at 15.5 µM. purified bovine MsrA, absorbance read-out
sPLA2-III inh: Blocks human group III sPLA2 activity | Q9NZ20 | QFRET BODIPY PC-A2 liposome hydrolysis, fluorescence | inhibition, % at 12.2 µM | 370,000 tested, 0.56% active | AID 743126;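 active means inhibition above mean plus 3 SD of compounds lying within the high and low control bounds, cut at about 19% in these data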
bovine MsrA act: activates bovine MsrA enzyme | purified bovine MsrA, absorbance read-out | activation, % at 10.6 µM | 360,000 tested, 0.3% active | AID 602163; in the data active means activation above about 7.5%
ASAP1 GAP inh: ASAP1 ArfGAP inhibition; Q9ULH1; ASAP1-stimulated ARF1 GTP hydrolysis, GDP FP detection; inhibition, % at 16.5 µM; 360,000 tested, 0.19% active; AID 624377; in the data active means inhibition above about 25%
ARFGAP1 inh: inhibits rat ARF GTPase activating protein 1 | inhibition, % at 16.5 µM | Arfgap1-stimulated ARF1 GTP hydrolysis, GDP FP detection | Q62848 | 360,000 tested, 0.26% active;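 active means inhibition above a per-plate limit, mean inhibition of low control wells plus 3 SD, cut at about 25% in these data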
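Material: truncated rat Arfgap1 GAP domain; Incubation: compound-enzyme preincubation 20 min, reaction 120 min, detection 60 min, 25 °C; Read-out: percent inhibition of Arfgap1-stimulated GTP hydrolysis; Technique: FP, GDP Alexa 633 tracer displaced from anti-GDP antibody, 620/688 nm; Controls: No-Arfgap1 wells (100%) versus DMSO full-reaction wells (0%); Replication: single well per compound.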
MsrA conf: bovine MsrA inhibition, confirmed | shares compounds with MsrA inh | inhibition, % at 15.5 µM | AID 651822 | 2,300 tested, 41% active | purified bovine MsrA, absorbance read-out;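 further: coupled to thioredoxin reductase with NADPH and selenocystamine and DMSO as substrate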
Each line names hits and unclear results; the compound was inactive in the other large screens (follow-up assays come after a bar, where shown). Compounds with a hit are over-represented: about 2.7% of the library has one in this group of screens. Unless noted, no stated cut-off is given here; in the data, active means inhibition above about 4.5%; inactive means the rest.

CCOC(=O)Cn1cc(/C=N/NC(=O)c2ccc(C#N)cc2F)c2ccccc21	MsrA inh 6.2 | MsrA conf inactive
Cc1nc(N/N=C/c2ccc(O)cc2O)cc(N2CCOCC2)n1	MsrA inh 4.8 | MsrA conf inactive
C[C@H]1[C@@H](NC(=O)C(c2ccccc2)c2ccccc2)CC[C@@]23CCCN2C(=O)CCC[C@@H]13	none (no result: MsrA inh, bovine MsrA act, ASAP1 GAP inh, ARFGAP1 inh)
Cc1csc2ncc(C(=O)N3c4ccccc4CC3C)c(=O)n12 (centres undefined)	MsrA inh 6.4 | MsrA conf inactive
Oc1cccc(/C=N/Nc2cc(N3CCOCC3)nc(N3CCOCC3)n2)c1	MsrA inh 4.9 | MsrA conf 6.2
C=CCN1C(=O)[C@@H](CC(=O)NCCCN2CCCC2=O)[C@]2(C(=O)OC)CCCCC=C12	none (no result: MsrA inh, bovine MsrA act, ASAP1 GAP inh, ARFGAP1 inh)
COc1ccc(-c2nn(CCC(=O)O)cc2/C=C2\SC(N)=NC2=O)cc1OC	MsrA inh 5.6 | MsrA conf inactive
COc1ccc(/C=N\N=C2/SC(CC(=O)O)C(=O)N2c2ccc(O)cc2)cc1OC (centres undefined)	MsrA inh 5.9 | MsrA conf 4.9
COC(=O)[C@]12C[C@H](CC(=O)NCCCN3CCCC3=O)C(=O)N(Cc3ccco3)C1=C[C@H](C(C)C)O[C@@H]2C1CC1	none (no result: MsrA inh, bovine MsrA act, ASAP1 GAP inh, ARFGAP1 inh)
COc1cc(-c2coc3c(C(=O)NC4CCCCC4)cccc23)ccc1O	none
CC1(C)CC(N2CCCC2)=CC(=[N+]2CCCCC2)C1	MsrA inh 5.7 | MsrA conf inactive
Nc1nc(=S)c2ncn(C3CCCC3)c2[nH]1	MsrA inh 5.0 | MsrA conf inactive
CCOc1ccc(NC(=O)COC(=O)c2ccc(S(=O)(=O)N3CCOCC3)cc2)cc1	none
CCOc1cc(/C=N/NC(=O)c2cccs2)ccc1OC(=O)N1CCOCC1	MsrA inh 4.8 | MsrA conf inactive
CC(C)Oc1ccc(CCC(=O)NNC(=S)Nc2ccccc2)cc1	none
N#C/C(=C\c1ccc(O)cc1)c1nc2ccccc2o1	none
COc1cccc(Cn2cc(COC(=O)NCC(C)C)nn2)c1	none (no result: MsrA inh, bovine MsrA act, ASAP1 GAP inh, ARFGAP1 inh)
CCc1nc2ccc(C(=O)NCc3ccc(OC)cc3)cn2c1N(CC)CCOC	none
COc1ccc(C(=O)C2(C(=O)NCCO)CC(c3ccccn3)=NO2)cc1 (centres undefined)	none (no result: MsrA inh, bovine MsrA act, ASAP1 GAP inh, ARFGAP1 inh)
COc1ccc(OCCOc2ccccc2[N+](=O)[O-])cc1	none
O=[N+]([O-])c1ccc(Cl)c(-c2ccc(/C=N/n3cnnc3)o2)c1	MsrA inh 5.2 | MsrA conf 6.0
N=c1oc2ccc(Br)cc2cc1C(=O)NCc1ccc(F)cc1	none
CCOC(=O)N1CCN(S(=O)(=O)c2ccc(OC)c(Cl)c2Cl)CC1	none
CNC(=O)C1CC(=O)N/C(=N/N=C(\C)c2cccs2)S1 (centres undefined)	MsrA inh 6.1 (no result: NR1D1 modulator) | MsrA conf 4.7
CCN1CCN(c2nc(Nc3ccccc3)nc(N)c2[N+](=O)[O-])CC1	MsrA inh 4.8 | MsrA conf inactive
CC(C)NC(=S)N/N=C/c1ccc(N2CCOCC2)cc1	MsrA inh 7.0 | MsrA conf 5.4
CCN(CC)c1ccc(/C=N/NC(=O)Cc2nnc(NC(=O)Nc3ccccc3)s2)cc1	MsrA inh 5.5 | MsrA conf inactive
CC1(C)S/C(=N/N=C/c2ccco2)NC1=O	MsrA inh 5.9 | MsrA conf 5.5
Cc1ccccc1S(=O)(=O)N(C)C[C@@H]1OCc2cn(nn2)CCCC(=O)N([C@H](C)CO)C[C@H]1C	none
CCNC(=O)C1(C)CCCN1Cc1ccccc1Cl (centres undefined)	none
Cc1ccccc1-c1nc(C#N)c(N2CCCCC2)o1	MsrA inh 8.4 | MsrA conf 8.6
Cc1ccc([C@H](C)NC(=O)C2=C(N)N(S(=O)(=O)c3ccc(C)cc3)C(C(=O)c3ccccc3)C2c2ccccc2Cl)cc1 (some centres undefined)	none (no result: MsrA inh, bovine MsrA act, ASAP1 GAP inh, ARFGAP1 inh)
O=c1c2ccccc2nc(/C=C/c2c[nH]c3ccccc23)n1CCO	MsrA inh 5.0 | MsrA conf inactive
CS(=O)(=O)c1ccc2nc(NC(=O)c3ccc(=O)[nH]c3)sc2c1	MsrA inh 6.3 | MsrA conf 6.0
CCOC(=O)C1=CN(Cc2cccc(-c3cccnc3)c2)S(=O)(=O)N(C)C1C (centres undefined)	none
O=C(O)CC1S/C(=N/N=C/c2ccc([N+](=O)[O-])cc2)N(c2ccc(O)cc2)C1=O (centres undefined)	MsrA inh 6.8 | MsrA conf inactive
Oc1ccc(/C=N/Nc2cc(N3CCOCC3)nc(N3CCOCC3)n2)cc1O	MsrA inh 4.7 | MsrA conf inactive
